This is an account of results in ChEMBL document CHEMBL1123102, “Synthesis and anthelmintic activity of 5(6)-(benzimidazol-2-ylcarbamoyl) and (4-substituted piperazin-1-yl)benzimidazoles” (1985).

Assay [1] relates to Rattus norvegicus. Kind of assay: Antifilarial activity evaluated as (percent death of adult worms on a day 42) against Litomosoides carinii in Coton rat, at a dose (6 mg/kg X 5) administered intraperitoneally; Nil. The format is functional, organism-based. The procedure, abridged: (§1)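 Cotton rats (Sigmodon hispidus) were infected with L. carinii through the vector Liponyssus bacoti. At the end of the prepatent period, animals with at least 250 microfilariae per blood sample were selected, 3–4 per experiment. Drug in water or Tween 80 suspension was given ip daily for 5 days. Blood smears were taken weekly up to 6 weeks. On day 42, animals were killed and the condition of adult male and female worms assessed.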

Assay [2] concerns Rattus norvegicus. Kind of assay: Antifilarial activity evaluated as (persistance of microfilaricidal effect)against Litomosoides carinii in Coton rat, at a dose (6 mg/kg X 5)administered intraperitoneally. The format is functional. The procedure, abridged:
(§2)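 Cotton rats (Sigmodon hispidus) infected with L. carinii by vector mite (Liponyssus bacoti) transmission. Animals with ≥250 microfilariae per 5 µL blood after prepatency were used, 3–4 per experiment. Drug was given i.p. in water or Tween 80 suspension daily for 5 days. Blood smears were read weekly up to 6 weeks. Adult worms were examined at sacrifice on day 42.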

Assay [3] concerns Rattus norvegicus. Kind of assay: Antifilarial activity evaluated as (percent reduction of microfilariae) against Litomosoides carinii in Coton rat, at a dose (6 mg/kg X 5) administered intraperitoneally. The format is functional. The procedure, abridged:
as §2

Assay [4] concerns Rattus norvegicus. Kind of assay: Antifilarial activity evaluated as (percent death of adult worms on day 42) against Litomosoides carinii in Cotton rat, at a dose (30 mg/kg X 5) administered intraperitoneally. The format is functional. Summed up: as §1
Assay [5] concerns Rattus norvegicus. Nature of the assay: Antifilarial activity evaluated as (persistance of microfilaricidal effect)against Litomosoides carinii in Cotton rat, at a dose (30 mg/kg X 5) administered intraperitoneally. The format is functional. The procedure, abridged: as §2
Assay [6] relates to Rattus norvegicus. Kind of assay: Antitapeworm activity evaluated as reduction of worms with scolices against Hymenolepis nana in rat ( dose 250 mg/kg X3 )administered orally. The format is functional. The conditions noted are these: route oral. Summed up: (§3)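 Newly weaned male albino rats (Freiburg strain, 25–30 g) were infected orally with 200 viable H. nana ova. Those passing eggs on day 17 were treated orally, 3–5 per group, three daily doses after a 5–6 h fast. Rats were fasted again on day 3 of treatment and sacrificed. Worms with scolices and worm-free animals were scored.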

The test system of assay [7] is Rattus norvegicus. Kind of assay: Antitapeworm activity evaluated as(percent animal freed of worms) against Hymenolepis nana in rat (dose 250 mg/kg X 3)administered orally. The format is functional. The conditions noted are these: route oral. Summed up:
as §3

Assay [8] concerns Rattus norvegicus. Kind of assay: Antifilarial activity evaluated as (percent reduction of microfilariae) against Litomosoides carinii in Coton rat, at a dose (30 mg/kg X 5) administered intraperitoneally. The format is functional. Summed up: as §2
The subject of assay [9] is Rattus norvegicus. Nature of the assay: Antitapeworm activity evaluated as reduction of worms with scolices against Hymenolepis nana in rat ( dose 250 mg/kg X 3) administered orally. The format is functional. The conditions noted are these: route oral. Summed up: as §3
Assay [10] concerns Rattus norvegicus. Kind of assay: Antifilarial activity evaluated as (percent death of adult worms on day 42) against Litomosoides carinii in Coton rat, at a dose (30 mg/kg X 5) administered intraperitoneally. The format is functional. Summed up:
as §1

Assay [11] deals with Rattus norvegicus. Nature of the assay: Antifilarial activity evaluated as (persistance of microfilaricidal effect) against Litomosoides carinii in Coton rat, at a dose (30 mg/kg X 5) administered intraperitoneally. The format is functional. The procedure, abridged:
as §2

The test system of assay [12] is Rattus norvegicus. Kind of assay: Antitapeworm activity evaluated as reduction of worms with scolices against Hymenolepis nana in rat ( dose 400 mg/kg X 3) administered orally. The format is functional. The note with it: route oral. Summed up: as §3
In assay [13] the test system is Rattus norvegicus. Nature of the assay: Antitapeworm activity evaluated as(percent animal freed of worms) against Hymenolepis nana in rat (dose 400 mg/kg X 3)administered orally. The format is functional. The conditions noted are these: route oral. The procedure, abridged:
as §3

The subject of assay [14] is Rattus norvegicus. Nature of the assay: Antitapeworm activity evaluated as reduction of worms with scolices against Hymenolepis nana in rat (dose 50 mg/kg X 3)administered orally. The format is functional. The conditions noted are these: route oral. The procedure, abridged: as §3
The test system of assay [15] is Rattus norvegicus. Kind of assay: Antitapeworm activity evaluated as reduction of worms with scolices against Hymenolepis nana in rat (dose 250 mg/kg X 3) administered orally. The format is functional. The conditions noted are these: route oral. The procedure, abridged: as §3
Assay [16] relates to Rattus norvegicus. Nature of the assay: Antitapeworm activity evaluated as (percent animal freed of worms) against Hymenolepis nana in rat (dose 100 mg/kg X 3)administered orally. The format is functional. The conditions noted are these: route oral. The procedure, abridged: as §3
Assay [17] concerns Rattus norvegicus. Nature of the assay: Antitapeworm activity evaluated as(percent animal freed of worms) against Hymenolepis nana in rat ( dose 250 mg/kg X 3)administered orally. The format is functional. The conditions noted are these: route oral. The procedure, abridged: as §3
For assay [18], the system named is Rattus norvegicus. Kind of assay: Antitapeworm activity evaluated as(percent animal freed of worms) against Hymenolepis nana in rat (dose 50 mg/kg X 3)administered orally. The format is functional. The conditions noted are these: route oral. Summed up: as §3
Assay [19] has as its system Rattus norvegicus. Nature of the assay: Antitapeworm activity evaluated as reduction of worms with scolices against Hymenolepis nana in rat (dose 100 mg/kg X 3)administered orally. The format is functional. The note with it: route oral. The procedure, abridged: as §3

With `CCN(CC)C(=O)N1CCN(C)CC1` [DIETHYLCARBAMAZINE], the Death result in assay [1] is listed as “Nil”. The compound also showed an Activity in assay [2] of 7. In addition, in assay [3], the Removal was greater than 95%.
The compound `COC(=O)Nc1nc2cc(N3CCN(C(=O)c4ccco4)CC3)ccc2[nH]1` yielded a Death in [4] of 90%. Besides, the Activity in [5] worked out at 42. Besides, the Reduction in assay [6] and in assay [7] was 100% in each case. Also, the Removal in assay [8] is greater than 90%.
On to `CCN(CC)C(=O)N1CCN(c2ccc3[nH]c(NC(=O)OC)nc3c2)CC1`, for which the Reduction in assay [9] and in [7] was 100% each time. For the same compound, the Death in [10] is 100%. In assay [11], the Activity is listed as 42. The compound further had a Removal in assay [8] greater than 95%.
Take `COC(=O)Nc1nc2cc(C(=O)c3ccccc3)ccc2[nH]1` [MEBENDAZOLE]: the Reduction in [12] and in [13] was 0% each time.
With `COC(=O)Nc1nc2cc(N3CCN(C(=O)c4ccccc4)CC3)ccc2[nH]1`, the Reduction in assay [14] stood at 100%; in assay [15], 100%; in assay [16], 100%; in assay [17], 100%; in [18] it was 85%; in assay [19] it was 100%.
